Read-outs that look alike come from different tables or passages of the source.
How the values were obtained:
[1] = test system: Staphylococcus aureus TISTR746; test: Agar disc diffusion, S. aureus; type: cell-based; details: S. aureus TISTR 746; extracts 500 mg/mL on disc; 37 °C, 24 h
Summary of the method: (§1)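 Bacteria suspended in 0.85 % saline to McFarland 0.5 (1.5 × 10^8 CFU/mL) and swabbed onto Mueller–Hinton agar. Sterile paper discs loaded with 10 μL of 500 mg/mL extract. Chloramphenicol positive control, DMSO negative control. Plates incubated aerobically at 37 °C for 24 h. Inhibition zones measured in mm with calipers; three independent experiments, mean ± SEM.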

[2] = test system: Escherichia coli TISTR1984; test: Agar disc diffusion, E. coli; type: cell-based; details: E. coli TISTR 1984; extracts 500 mg/mL on disc; 37 °C, 24 h
Summary of the method: as §1

[3] = ABTS free radical scavenging assay; details: at 0.5 mg/mL
Summary of the method: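 Free-radical scavenging measured by mixing ABTS working solution with test compound, then incubating 10 min in the dark at room temperature. Absorbance read at 734 nm. Trolox served as standard and positive control. Three independent experiments, mean ± SEM, one-way ANOVA vs diluent control.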

[4] = DPPH free radical scavenging assay; details: at 1 mg/mL
Summary of the method: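 Test compound mixed with 150 μM DPPH reagent, shaken immediately, then held 30 min in the dark at room temperature. Absorbance read at 520 nm. Trolox served as standard and positive control. Three independent experiments, mean ± SEM, one-way ANOVA vs diluent control.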

MDA-MB-231 cells [5] = test: MTT cell viability, MDA-MB-231; type: cell-based, human; details: MDA-MB-231, MTT
Summary of the method: (§2)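 Cells grown in DMEM/10 % FBS at 37 °C, 5 % CO2, seeded at 5 × 10^3 cells/well and left 24 h. Exposed to extracts (0–400 µg/mL) or cisplatin (0–400 µM) for 24, 48 or 72 h. MTT added for 2 h at 37 °C, formazan dissolved in DMSO, OD read at 570 nm. % viability and IC50 derived; three independent experiments, mean ± SEM.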

MCF10A cells = test: MTT cell viability, MCF10A; type: cell-based, human
Summary of the method: as §2

MCF-7 cells [6] = test: MTT cell viability, MCF-7; type: cell-based, human; details: MCF-7, MTT
Summary of the method: as §2

MCF-7 cells [7] = test: Clonogenic cell survival assay, MCF-7; type: cell-based, human; details: cisplatin 100 μM, 24 h, p < 0.05 vs control
Summary of the method: (§3)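 Cells grown in DMEM/10 % FBS at 37 °C, 5 % CO2, seeded at 2 × 10^5 cells/well and left 24 h. Test compound or cisplatin added for 24 h. Cells trypsinised and reseeded at 1 × 10^3 cells/well without drug for 8–10 days. Fixed in cold methanol 45 min, stained with 0.5 % crystal violet 45 min. Colonies counted by light microscopy as % of untreated control; n = 3, one-way ANOVA.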

HEK293T cells = test: MTT cell viability, HEK293T; type: cell-based, human
Summary of the method: as §2

MDA-MB-231 cells [8] = test: Clonogenic cell survival assay, MDA-MB-231; type: cell-based, human; details: cisplatin 100 μM, 24 h, p < 0.0001 vs control
Summary of the method: as §3

RAW264.7 cells = test: MTT cell viability, RAW264.7; type: cell-based, mouse; details: RAW cells, 24 h, compared to untreated cells
Summary of the method: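 RAW264.7 macrophages grown in DMEM/10 % FBS at 37 °C, 5 % CO2. Exposed 24 h to dexamethasone (0–100 μM) or LPS (0–100 ng/mL). Viability expressed relative to untreated cells.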

Compound: O=C(N[C@H](CO)[C@H](O)c1ccc([N+](=O)[O-])cc1)C(Cl)Cl [CHL, Chloramphenicol]
- ZOI [1]: 29.75 ± 1.77 mm
- ZOI [2]: 29.75 ± 0.35 mm

Compound: Cc1c(C)c2c(c(C)c1O)CCC(C)(C(=O)O)O2 (centres unmarked) [Trolox]
- ABTS radical inhibition rate [3]: 69.92 ± 3.08%
- DPPH radical inhibition rate [4]: 98.02 ± 0.21%

Compound: N.N.[Cl][Pt][Cl] [cisplatin]
- IC50 (MDA-MB-231 cells [5]; read-out: IC50 for 24 h, 24 h): 46.7 ± 2.89 µM
- IC50 (MDA-MB-231 cells [5]; read-out: IC50 for 48 h, 48 h): 44.7 ± 2.86 µM
- IC50 (MDA-MB-231 cells [5]; read-out: IC50 for 72 h, 72 h): 33.3 ± 2.64 µM
- IC50 (MCF10A cells; read-out: IC50 for 24 h, 24 h): 74.3 ± 3.24 µM
- IC50 (MCF10A cells; read-out: IC50 for 48 h, 48 h): 37.2 ± 2.72 µM
- IC50 (MCF10A cells; read-out: IC50 for 72 h, 72 h): 26.2 ± 1.66 µM
- IC50 (MCF-7 cells [6]; read-out: IC50 for 24 h, 24 h): 73.8 ± 3.24 µM
- IC50 (MCF-7 cells [6]; read-out: IC50 for 48 h, 48 h): 41.5 ± 2.8 µM
- IC50 (MCF-7 cells [6]; read-out: IC50 for 72 h, 72 h): 32.9 ± 2.63 µM
- colony formation (MCF-7 cells [7]): significantly decreased
- IC50 (HEK293T cells; read-out: IC50 for 24 h, 24 h): 62.3 ± 3.1 µM
- IC50 (HEK293T cells; read-out: IC50 for 48 h, 48 h): 11.6 ± 1.3 µM
- IC50 (HEK293T cells; read-out: IC50 for 72 h, 72 h): 3.25 ± 0.88 µM
- colony formation (MDA-MB-231 cells [8]): significantly decreased

Compound: C[C@@H]1C[C@H]2[C@@H]3CCC4=CC(=O)C=C[C@]4(C)[C@@]3(F)[C@@H](O)C[C@]2(C)[C@@]1(O)C(=O)CO [dexamethasone]
- cell viability (RAW264.7 cells; dexamethasone at 0–12.50 μM): unchanged

Compound: lipopolysaccharide [LPS]
- cell viability (RAW264.7 cells; LPS at 0–12.5 ng/mL): unchanged
